Here are results for one molecule from paper PMC9977173 (Science Advances, 2023).

Structures are written as SMILES. Where a SMILES comes first, the peptide text is derived from it. Bridges are numbered along the chain shown (N, C = ends). Roman numbers before positions name the chains, in order. The star is where a group is joined. X1 = O=C(Cn1cc(CCCC(=O)*)nn1)NC(COCc1cn(CCO[C@H]2O[C@H](CO)[C@@H](O)[C@H](O)[C@@H]2O)nn1)(COCc1cn(CCO[C@H]2O[C@H](CO)[C@@H](O)[C@H](O)[C@@H]2O)nn1)COCc1cn(CCO[C@H]2O[C@H](CO)[C@@H](O)[C@H](O)[C@@H]2O)nn1

Data set [1] has as its system CD86^+ and CD206^+ TAMs, CD4^+ and CD8^+ T cells proximal to CXCR4^+ tumor cells. Description: Spatial distance of immune cells to CXCR4^+ tumor cells. The class given is in vivo, mouse.
Data set [2] deals with TNF-α, IL-12, IL-10 and TGF-β. Briefly: Intratumoral cytokines in homogenized tumor tissues. It is filed as in vivo, mouse. The conditions noted are these: versus saline and PepCXCR4.
Data set [3] relates to tumor tissue in orthotopic bladder cancer mice. Description: Tumor penetration by immunofluorescence of frozen sections. The class given is in vivo, mouse. The conditions noted are these: Cy-labeled bsGP; distance from vessels, compared with antibody. The essentials: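 Orthotopic EJ xenograft nude mice with tumors of about 200 mm³ received saline or test compound (500 µM, 100 µl) by intravesical instillation. Frozen tumor sections were imaged by confocal microscopy.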

The test system of a further data set is NF-κB in RAW264.7 cells. Briefly: Western blot of NF-κB phosphorylation in RAW264.7 cells. The class given is cell-based. The conditions noted are these: 50 μM, 24 hours; compared with mannose. A general note: Immunoblotting shows a protein as a band on a membrane.

As to `CC(C)C[C@H](NC(=O)[C@H](Cc1ccc(O)cc1)NC(=O)CNC(=O)[C@H](CC(C)C)NC(=O)[C@@H]1CCCN1C(=O)CCCc1cn(CC(=O)NC(COCc2cn(CCO[C@H]3O[C@H](CO)[C@@H](O)[C@H](O)[C@@H]3O)nn2)(COCc2cn(CCO[C@H]3O[C@H](CO)[C@@H](O)[C@H](O)[C@@H]3O)nn2)COCc2cn(CCO[C@H]3O[C@H](CO)[C@@H](O)[C@H](O)[C@@H]3O)nn2)nn1)C(=O)NCC(=O)NCCCC[C@H](NC(=O)[C@H](CCCCN)NC(=O)[C@H](CC(=O)O)NC(=O)[C@@H]1CCCN1C(=O)[C@H](CCCNC(=N)N)NC(=O)[C@H](Cc1c[nH]cn1)NC(=O)[C@H](Cc1c[nH]c2ccccc12)NC(=O)[C@H](CO)NC(=O)[C@H](C)NC(=O)CNC(=O)[C@@H](N)CC(C)C)C(=O)N[C@@H](CC(C)C)C(=O)N[C@H](C(=O)N[C@@H](Cc1ccccc1)C(=O)N[C@@H](Cc1ccccc1)C(=O)N[C@@H](C)C(=O)N[C@@H](CCC(=O)O)C(=O)N[C@@H](CS)C(=O)NCC(=O)O)C(C)C` [bsGP] (I: H-LGASWHRPDKKLVFFAECG-OH / II: X1-PLGYLG; amide I:11-II:C; N-terminus and C-terminus assumed), in data set [1] (5- to 10-μm radius), the “decrease of CD206^+ M2-like TAMs versus saline” value is 20% and the “number of CD86^+ M1-like TAMs near tumor cells” value is “up to 6.22 × 10^4”. Further, in data set [1] (spatial distance 10 μm), the “CD4^+ T cell counts relative to saline” value is 4.0 fold and the “CD8^+ T cell counts relative to saline” value was 5.5 fold. The “CD86^+ counts relative to saline” value in data set [1] (spatial distance 10 μm (text: 5- to 10-μm radius)) is 2.6 times. In addition, in data set [2], the “intratumoral secretion of IL-10” value is recorded as “down-regulated”, the “intratumoral secretion of IL-12” value was “substantially up-regulated”, the “intratumoral secretion of TGF-β” value is listed as “down-regulated” and the “intratumoral secretion of TNF-α” value is on record as “substantially up-regulated”. Also, in the data set on C57BL/6 mice (C57BL/6 mice), the body weight loss entry was “without loss of body weight”. Besides, the severe systemic toxicity result in the data set on C57BL/6 mice (intravesical, treatment dose) is “did not induce severe systemic toxicity”. In addition, the “signs of a deteriorating general condition” value with C57BL/6 mice (red skin or reduced food consumption) is listed as “no signs of a deteriorating general condition”. In addition, in data set [3], the “penetration in tumor tissue” value is “deep penetration capability”. Further, in the data set on NF-κB in RAW264.7 cells, the “NF-κB phosphorylation in RAW264.7 cells” value is on record as “effectively activated”.
